ChEMBL document CHEMBL1144800, “Synthesis and antimicrobial properties of monensin A esters” (2008)
≈ marks a conversion by molar mass, not a printed value. Calls of active or inactive are those of the source. The calls are words filed in the database; no cut-off is given here.

Assays:
Staphylococcus aureus [1] = assay: Antibacterial activity against Staphylococcus aureus NCTC 4163 after 18 hrs by serial agar dilution method; type: functional; conditions: NCTC 4163, 18 h
How it was run: (§1)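 MIC by twofold serial agar dilution in Mueller–Hinton II agar per CLSI, run only for compounds that gave an inhibition zone in disc assay. Compounds dissolved in DMSO, tested at 3.125–400 µg/ml in agar. Final inoculum 10^4 CFU/ml. […] DMSO control included.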

Staphylococcus aureus [2] = assay: Antibacterial activity against Staphylococcus aureus ATCC 29213 at 400 ug/disc after 18 hrs by disc diffusion assay; type: functional; conditions: ATCC 29213, 18 h, read-out: IZ
How it was run: (§2)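 Disc diffusion on Mueller–Hinton II agar per CLSI guidelines. Compound in ethanol applied to 9 mm filter paper discs at 400 µg per disc, then dried and placed on the agar surface. Growth inhibition zone diameter read after 18 h at 35 °C.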

Candida albicans [3] = assay: Antifungal activity against Candida albicans ATCC 10231 at 400 ug/disc after 24 hrs by disc diffusion assay; type: functional
How it was run: (§3)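 Disc diffusion on RPMI agar with 2% glucose per CLSI guidelines. Discs 9 mm filter paper, loaded from ethanol solution with 400 µg compound, dried before placing on the agar. Inhibition zone diameter read after incubation at 35 °C. Fluconazole control at 25 µg per disc.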

Micrococcus luteus [4] = assay: Antibacterial activity against Micrococcus luteus ATCC 10240 at 400 ug/disc after 18 hrs by disc diffusion assay; type: functional; conditions: ATCC 10240, 18 h, read-out: IZ; how it was run: as §2
Staphylococcus aureus [5] = assay: Antibacterial activity against Staphylococcus aureus ATCC 25923 after 18 hrs by serial agar dilution method; type: functional; conditions: ATCC 25923, 18 h; how it was run: as §1
Bacillus cereus [6] = assay: Antibacterial activity against Bacillus cereus ATCC 11778 after 18 hrs by serial agar dilution method; type: functional; conditions: ATCC 11778, 18 h; how it was run: as §1
Pseudomonas aeruginosa [7] = assay: Antibacterial activity against Pseudomonas aeruginosa ATCC 15442 at 400 ug/disc after 18 hrs by disc diffusion assay; type: functional, organism-based; how it was run: as §2
Pseudomonas aeruginosa [8] = assay: Antibacterial activity against Pseudomonas aeruginosa NCTC 6749 at 400 ug/disc after 18 hrs by disc diffusion assay; type: functional, organism-based; how it was run: as §2
Enterococcus hirae [9] = assay: Antibacterial activity against Enterococcus hirae ATCC 10541 at 400 ug/disc after 18 hrs by disc diffusion assay; type: functional; how it was run: as §2
Staphylococcus aureus [10] = assay: Antibacterial activity against Staphylococcus aureus ATCC 25923 at 400 ug/disc after 18 hrs by disc diffusion assay; type: functional; conditions: ATCC 25923, 18 h, read-out: IZ; how it was run: as §2
Candida parapsilosis = assay: Antifungal activity against Candida parapsilosis ATCC 22019 at 400 ug/disc after 24 hrs by disc diffusion assay; type: functional; how it was run: as §3
Escherichia coli [11] = assay: Antibacterial activity against Escherichia coli ATCC 10538 at 400 ug/disc after 18 hrs by disc diffusion assay; type: functional, organism-based; how it was run: as §2
Bacillus subtilis [12] = assay: Antibacterial activity against Bacillus subtilis ATCC 6633 after 18 hrs by serial agar dilution method; type: functional; conditions: ATCC 6633, 18 h; how it was run: as §1
Micrococcus luteus [13] = assay: Antibacterial activity against Micrococcus luteus ATCC 10240 after 18 hrs by serial agar dilution method; type: functional; conditions: ATCC 10240, 18 h; how it was run: as §1
Staphylococcus aureus [14] = assay: Antibacterial activity against Staphylococcus aureus NCTC 4163 at 400 ug/disc after 18 hrs by disc diffusion assay; type: functional; conditions: NCTC 4163, 18 h, read-out: IZ; how it was run: as §2
Bacillus subtilis [15] = assay: Antibacterial activity against Bacillus subtilis ATCC 6633 at 400 ug/disc after 18 hrs by disc diffusion assay; type: functional; conditions: ATCC 6633, 18 h, read-out: IZ; how it was run: as §2
Bacillus cereus [16] = assay: Antibacterial activity against Bacillus cereus ATCC 11778 at 400 ug/disc after 18 hrs by disc diffusion assay; type: functional; conditions: ATCC 11778, 18 h, read-out: IZ; how it was run: as §2
Staphylococcus aureus [17] = assay: Antibacterial activity against Staphylococcus aureus ATCC 6538 at 400 ug/disc after 18 hrs by disc diffusion assay; type: functional; conditions: ATCC 6538, 18 h, read-out: IZ; how it was run: as §2
Staphylococcus aureus [18] = assay: Antibacterial activity against Staphylococcus aureus ATCC 6538 after 18 hrs by serial agar dilution method; type: functional; conditions: ATCC 6538, 18 h; how it was run: as §1
Pseudomonas aeruginosa [19] = assay: Antibacterial activity against Pseudomonas aeruginosa ATCC 27853 at 400 ug/disc after 18 hrs by disc diffusion assay; type: functional, organism-based; how it was run: as §2
Proteus vulgaris = assay: Antibacterial activity against Proteus vulgaris NCTC 4635 at 400 ug/disc after 18 hrs by disc diffusion assay; type: functional, organism-based; how it was run: as §2
Escherichia coli [20] = assay: Antibacterial activity against Escherichia coli NCTC 8196 at 400 ug/disc after 18 hrs by disc diffusion assay; type: functional, organism-based; how it was run: as §2
Staphylococcus aureus [21] = assay: Antibacterial activity against Staphylococcus aureus ATCC 29213 after 18 hrs by serial agar dilution method; type: functional; conditions: ATCC 29213, 18 h; how it was run: as §1
Enterococcus hirae [22] = assay: Antibacterial activity against Enterococcus hirae ATCC 10541 after 18 hrs by serial agar dilution method; type: functional; conditions: ATCC 10541, 18 h
How it was run: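 Twofold serial agar dilution MIC in Mueller–Hinton II agar (CLSI), run only for compounds that gave an inhibition zone in disc assay. DMSO solutions tested at 3.125–400 µg/ml in agar. Final inoculum 10^5 CFU/ml. Read after 18 h at 35 °C. DMSO control included.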

[23] = test system: Staphylococcus epidermidis; assay: Antibacterial activity against Staphylococcus epidermidis ATCC 12228 after 18 hrs by serial agar dilution method; type: functional; conditions: ATCC 12228, 18 h; how it was run: as §1
[24] = test system: Staphylococcus epidermidis; assay: Antibacterial activity against Staphylococcus epidermidis ATCC 12228 at 400 ug/disc after 18 hrs by disc diffusion assay; type: functional; how it was run: as §2
Escherichia coli [25] = assay: Antibacterial activity against Escherichia coli ATCC 25922 at 400 ug/disc after 18 hrs by disc diffusion assay; type: functional, organism-based; how it was run: as §2
Micrococcus luteus [26] = assay: Antibacterial activity against Micrococcus luteus ATCC 9341 after 18 hrs by serial agar dilution method; type: functional; conditions: ATCC 9341, 18 h; how it was run: as §1
Candida albicans [27] = assay: Antifungal activity against Candida albicans ATCC 90028 at 400 ug/disc after 24 hrs by disc diffusion assay; type: functional; how it was run: as §3
Micrococcus luteus [28] = assay: Antibacterial activity against Micrococcus luteus ATCC 9341 at 400 ug/disc after 18 hrs by disc diffusion assay; type: functional; how it was run: as §2
[29] = test system: Bordetella bronchiseptica; assay: Antibacterial activity against Bordetella bronchiseptica ATCC 4617 at 400 ug/disc after 18 hrs by disc diffusion assay; type: functional, organism-based; how it was run: as §2

MIC (Staphylococcus aureus [1]) [µg/mL] | MIC (Staphylococcus aureus [5]) [µg/mL] | MIC (Bacillus cereus [6]) [µg/mL] | MIC (Bacillus subtilis [12]) [µg/mL] | MIC (Micrococcus luteus [13]) [µg/mL] | MIC (Staphylococcus aureus [18]) [µg/mL] | Structure (SMILES) | zone of inhibition at 400 µg/disc (Staphylococcus aureus [2]) [mm] | Activity (Candida albicans [3]) | zone of inhibition at 400 µg/disc (Micrococcus luteus [4]) [mm] | Activity (Pseudomonas aeruginosa [7]) | Activity (Pseudomonas aeruginosa [8]) | Activity (Enterococcus hirae [9]) | zone of inhibition at 400 µg/disc (Staphylococcus aureus [10]) [mm] | Activity (Candida parapsilosis) | Activity (Escherichia coli [11]) | zone of inhibition at 400 µg/disc (Staphylococcus aureus [14]) [mm] | zone of inhibition at 400 µg/disc (Bacillus subtilis [15]) [mm] | zone of inhibition at 400 µg/disc (Bacillus cereus [16]) [mm] | zone of inhibition at 400 µg/disc (Staphylococcus aureus [17]) [mm] | Activity (Pseudomonas aeruginosa [19]) | also measured
100 (≈ 122 µM) | 50 (≈ 61.2 µM) | 50 (≈ 61.2 µM) | 25 (≈ 30.6 µM) | 50 (≈ 61.2 µM) | 100 (≈ 122 µM) | CC[C@@]1([C@@H]2O[C@@H]([C@H]3O[C@@](O)(CO)[C@H](C)C[C@@H]3C)C[C@@H]2C)CC[C@H]([C@]2(C)CC[C@]3(C[C@H](O)[C@@H](C)[C@@H]([C@@H](C)[C@@H](OC)[C@H](C)C(=O)OCCOCCOCCOC)O3)O2)O1 | 17 | inactive | 13 | inactive | inactive | inactive | 19 | inactive | inactive | 19 | 20 | 19 | 17 | inactive | Activity (Proteus vulgaris): inactive; Activity (Escherichia coli [20]): inactive; MIC (Staphylococcus aureus [21]): 50 µg/mL (≈ 61.2 µM); MIC (Enterococcus hirae [22]): > 400 µg/mL; MIC [23]: 100 µg/mL (≈ 122 µM); zone of inhibition at 400 µg/disc ([24]; ATCC 12228, 18 h, read-out: IZ): 13 mm; Activity (Escherichia coli [25]): inactive; MIC (Micrococcus luteus [26]): 200 µg/mL (≈ 245 µM); Activity (Candida albicans [27]): inactive; zone of inhibition at 400 µg/disc (Micrococcus luteus [28]; ATCC 9341, 18 h, read-out: IZ): 11 mm; Activity [29]: inactive
100 (≈ 141 µM) | 100 (≈ 141 µM) | 12.5 (≈ 17.6 µM) | 12.5 (≈ 17.6 µM) | 50 (≈ 70.3 µM) | 100 (≈ 141 µM) | C=CCOC(=O)[C@@H](C)[C@H](OC)[C@H](C)[C@H]1O[C@@]2(CC[C@@](C)([C@H]3CC[C@@](CC)([C@@H]4O[C@@H]([C@H]5O[C@@](O)(CO)[C@H](C)C[C@@H]5C)C[C@@H]4C)O3)O2)C[C@H](O)[C@H]1C | 13 | inactive | 11 | inactive | inactive | inactive | 11 | inactive | inactive | 13 | 15 | 14 | 13 | inactive | Activity (Proteus vulgaris): inactive; Activity (Escherichia coli [20]): inactive; MIC (Staphylococcus aureus [21]): 100 µg/mL (≈ 141 µM); MIC (Enterococcus hirae [22]): > 400 µg/mL; MIC [23]: 100 µg/mL (≈ 141 µM); Activity [24]: inactive; Activity (Escherichia coli [25]): inactive; MIC (Micrococcus luteus [26]): 100 µg/mL (≈ 141 µM); Activity (Candida albicans [27]): inactive; Activity (Micrococcus luteus [28]): inactive; Activity [29]: inactive
